{"source": "paper PMC8263925", "about": "(The Journal of General Physiology, 2021)", "key": {"Hv1 WT [1]": {"target": "T1, Hv1 WT (Homo sapiens, UniProt Q96D96)", "T1 sequence (Q96D96 1-273)": "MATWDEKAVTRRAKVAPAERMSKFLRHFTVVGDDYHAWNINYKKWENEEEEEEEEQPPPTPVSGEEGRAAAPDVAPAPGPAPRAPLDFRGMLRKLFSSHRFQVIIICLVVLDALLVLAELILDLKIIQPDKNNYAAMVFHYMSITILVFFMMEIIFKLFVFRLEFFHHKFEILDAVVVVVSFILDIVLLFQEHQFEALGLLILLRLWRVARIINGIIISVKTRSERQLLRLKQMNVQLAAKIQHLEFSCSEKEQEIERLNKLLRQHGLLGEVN", "type": "cell-based", "conditions": "for inhibition kinetics: fast and slow components: RDT = 0.2", "summary_of_the_method": "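WT channel in inside-out oocyte patches, symmetric pH 6.0, 22 ± 1°C. Holding −40 mV, depolarization to +120 mV; relative depolarization time td/(tr + td) of 0.1, 0.2, 0.3 or 0.5. 50 µM perfused into bath, then washed out. End-pulse current normalized. Decay fitted double-exponentially (τfast, τslow, weights, c∞); recovery fitted single-exponentially. n = 7, 7, 5, 8 per RDT; SEM.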"}, "Hv1 WT [2]": {"target": "T1, Hv1 WT", "experiment": "Inside-out patch, pulsed application of inhibitor to the closed channel", "type": "cell-based", "conditions": "100 µM pulses, membrane held at 0 mV or −80 mV", "summary_of_the_method": "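WT channel, inside-out oocyte patches, pH 6.0. Test compound (100 µM) applied in 3 s pulses while the membrane was held closed at −40 mV, or at 0 mV or −80 mV. Current read after each pulse with a step to +120 mV. Control pulses of a reference Hv1 inhibitor given first to confirm complete washout between depolarizations.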"}, "Hv1 WT [3]": {"target": "T1, Hv1 WT", "conditions": "200 µM; ref Hong et al. (2013); cited from earlier work"}, "Hv1": {"tested_on": "Hv1", "conditions": "full set of concentration points; ref Zhao et al., 2021; cited from earlier work"}}}
{"compound": "N=C(N)Nc1nc2ccccc2[nH]1", "note": "[2GBI, 2-guanidinobenzimidazole, reference compound]", "values": [{"measurement": "return of current to original level upon washout", "setting": "Hv1 WT [1]; after 50 μM, washout", "value": "a few seconds"}, {"measurement": "inhibition at 50 µM", "setting": "Hv1 WT [1]; read-out: stable inhibited current level (of the original current)", "value": "~50", "unit": "%"}, {"measurement": "inhibition when transiently perfused on closed channel", "setting": "Hv1 WT [2]", "value": "failed to produce any inhibition"}, {"measurement": "G-V shift", "setting": "Hv1 WT [3]", "value": "lack of G-V shift"}]}
{"compound": "Nc1nc2ccccc2[nH]1", "note": "[ABI, 2-aminobenzimidazole, reference compound]", "values": [{"measurement": "extent and kinetics of proton current inhibition compared with 2GBI", "setting": "Hv1 WT [1]; 50 μM, same conditions as 2GBI", "value": "inhibited the proton current to a smaller extent but with similar kinetics"}]}
{"compound": "Cc1[nH]c(N)nc1/C=C/C(=O)c1cc(F)cc(F)c1", "note": "[HIFEN, (2E)-3-(2-amino-5-methyl-1H-imidazol-4-yl)-1-(3,5-difluorophenyl)prop-2-en-1-one]", "values": [{"measurement": "inhibition kinetics: fast and slow components", "setting": "Hv1 WT [1]; 50 μM", "value": "with fast and slow components"}, {"measurement": "Hill coefficient", "setting": "Hv1", "value": "1.50 ± 0.11"}]}
{"compound": "Cc1[nH]c(N)nc1CCC(=O)c1ccccc1", "note": "[HIFNF, 3-(2-amino-5-methyl-1H-imidazol-4-yl)-1-phenyl-propan-1-one]", "values": [{"measurement": "inhibition kinetics: fast and slow components", "setting": "Hv1 WT [1]; 50 μM", "value": "with fast and slow components"}]}
{"compound": "Cc1[nH]c(N)nc1CNC(=O)c1cc(F)cc(F)c1", "note": "[HIFNH, N-[(2-amino-5-methyl-1H-imidazol-4-yl)methyl]-3,5-difluorobenzamide]", "values": [{"measurement": "inhibition kinetics: fast and slow components", "setting": "Hv1 WT [1]; 50 μM", "value": "with fast and slow components"}]}
{"compound": "Cc1[nH]c(N)nc1CCC(O)c1cc(F)cc(F)c1", "note": "(stereo not shown) [HIFOH, 3-(2-amino-5-methyl-1H-imidazol-4-yl)-1-(3,5-difluorophenyl)propan-1-ol]", "values": [{"measurement": "inhibition kinetics: fast and slow components", "setting": "Hv1 WT [1]; 50 μM", "value": "did not have a significant slow component"}]}
